RAD54 inh – RAD54 (human) branch migration inhibition; RAD54 Holliday junction branch migration, FAM/BHQ fluorescence; Q92698; 360,000 compounds, 0.14% hits; inhibition, % at 10.4 µM; AID 602329;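 active means mean normalized replicate activity at least 40 and at least half of replicates scoring 40 or more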;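 further: 0% = median of neutral control wells and 100% = median of positive control wells; inhibitors cause a drop in the FAM fluorescence signal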
RAD52 inh – RAD52 (human) annealing inhibition; AID 651710; 360,000 compounds, 0.46% hits; recombinant RAD52 DNA annealing, FRET fluorescence; inhibition, % at 18.7 µM; P43351;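 active means every replicate showing at least 50% inhibition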
Target sequence (P43351 whole entry, looked up): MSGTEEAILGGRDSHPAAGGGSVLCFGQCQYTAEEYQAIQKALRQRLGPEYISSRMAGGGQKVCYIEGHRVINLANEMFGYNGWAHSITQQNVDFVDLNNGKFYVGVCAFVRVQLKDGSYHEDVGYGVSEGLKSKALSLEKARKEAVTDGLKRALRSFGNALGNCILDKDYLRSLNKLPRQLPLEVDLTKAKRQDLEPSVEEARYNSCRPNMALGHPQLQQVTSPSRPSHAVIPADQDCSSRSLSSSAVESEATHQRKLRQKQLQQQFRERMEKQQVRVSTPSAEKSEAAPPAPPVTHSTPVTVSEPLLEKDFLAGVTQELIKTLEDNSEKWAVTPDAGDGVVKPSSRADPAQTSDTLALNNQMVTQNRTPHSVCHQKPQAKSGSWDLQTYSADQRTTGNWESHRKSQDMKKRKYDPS
Glyco luc inh – blocks N-linked glycosylation in D54 reporter cells; D54 ERlucT glycosylation luciferase reporter, 24 h; percent of 100 nM tunicamycin response; reporter increase, % at 12.5 µM; 360,000 compounds, 0.23% hits; AID 588692;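 active means mean luciferase reporter signal, scaled so untreated is 0 and the glycosylation-blocking control 100, at or above a set limit in every replicate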;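 further: luciferase carries N-glycosylation sites so blocking glycosylation raises the light; 0% = median of neutral control wells and 100% = median of 100 nM tunicamycin wells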
FN deposition inh – fibronectin deposition inhibition; 350,000 compounds, 0.086% hits; inhibition, % at 12.6 µM; AH1F fibroblasts, Alexa488-fibronectin deposition fluorescence, overnight;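 active means mean inhibition across replicates of 30% or more, regardless of how many single replicates reach that level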;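 further: positive control wells lacked labelled fibronectin entirely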
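Material: AH1F fibroblast monolayer depositing Alexa488-labelled fibronectin into matrix / Amount: 10000 AH1F cells per well / Signal: fluorescence 485/525 nm / Medium: DMEM, 2% serum / Compound: single dose, pinned / Incubation: 1 h cell adhesion before compound, then overnight fibronectin incubation / Reagent: Alexa488-FN, 24 nM final / Read-out: inhibition of fibronectin deposition signal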
CaV13 FRET inh – Primary screen for inhibitors of IQ motif and Ca2+-dependent inactivation inhibitor domain binding in CACNA1D, Förster resonance energy transfer in living cells, … | HEK cells, CFP/YFP FRET ICDI-IQ, plate reader, 10 min; percent FRET-ratio fall versus neutral wells | inhibition, % at 12.3 µM | 340,000 compounds, 0.098% hits | AID 743397;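 active means mean replicate inhibition of at least 30% and at least 1% of replicates passing that level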;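 further: 0% = median of the neutral control wells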
DNA binder FP – counter-screen for RAD52 inhibitors: DNA binding compounds; shares compounds with RAD52 inh; Salmon sperm DNA/acridine orange FP displacement; AC50, µM; 1,000 compounds, 8% hits; AID 652128;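 active means fitted half-maximal concentration for signal loss at or below twice the highest dose tested, in every separate run, actives reach about 64 µM in these data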
Numbers without * were called inactive; i = inactive; ? = inconclusive; / = not tested or not shown. Only some compounds are listed: those with a hit (about 0.7% of all), similar ones and a draw of the others.

SMILES	RAD54 inh	RAD52 inh	Glyco luc inh	FN deposition inh	CaV13 FRET inh	DNA binder FP
CC(C)c1ccc(NC(=O)C(c2ccccc2)N2CC(=O)Nc3ccccc32)cc1 (stereo not drawn)	7.1	61.6*	-2.2	-3.3	-6.2	i
FC(F)(F)c1cc(CCN2CCNC[C@H]2Cc2cccc3ccccc23)cc(C(F)(F)F)c1	15.6	60.1*	-2.5	-0.1	-8.3	i
COc1cccc(S(=O)(=O)N[C@@H]2CC[C@H](CCNC(=O)Cc3ccncc3)O[C@H]2CO)c1	-1.8	-31.3	/	-8.5	/	/
COc1ccc(S(=O)(=O)N2C[C@H](O)COC[C@H]3O[C@H](CC(=O)N(C)C)CC[C@@H]32)cc1	-6.9	-18.5	/	-1.8	/	/
O=C(C1CCCC1)N1CCC(CC2CC(c3ccc(Cl)cc3)=NO2)(C(=O)NCC2CCCCC2)CC1 (stereo not drawn)	0.7	99.3*	-1.6	0.2	-10.5	i
Oc1ccc(C[C@H]2CNC(=S)N2CC2CCCN2C[C@H](Cc2ccc(O)cc2)N2C[C@H](Cc3ccc(O)cc3)N(CC3CCCCC3)C2=S)cc1 (stereo partly drawn)	-5.8	55.0*	-3.3	/	-7.6	i
C[C@@H]1CN([C@H](C)CO)C(=O)c2cc(C3=CCCC3)cnc2O[C@H]1CN(C)Cc1cccnc1	-1.8	7.6	/	-14.3	/	/
CN(C)CCCNC(=O)/C(=C\c1ccc(-c2ccc(Br)cc2)o1)NC(=O)c1ccccc1	?	62.3*	-5.5	4.4	-13.9	i
COc1ccc(C(=O)NC2CC(C)(C)NC(C)(C)C2)cc1S(=O)(=O)N1CCOCC1	-0.1	98.1*	2.1	7.3	-12.9	i
CN(C)CCCNC(=O)/C(=C/c1ccc(-c2ccc([N+](=O)[O-])cc2)o1)NC(=O)c1ccccc1	34.4	32.0	-9.5	6.5	-7.4	/
N#Cc1cccc(-c2ccc(C3[C@H]4CNC[C@@H]3N4S(=O)(=O)c3ccc(F)cc3)cc2)c1 (stereo partly drawn)	/	28.2	/	-11.3	/	/
COc1ccc(CN2CCOCC2)cc1OC	-11.5	/	3.4	/	-5.1	/
CSc1ccc2c(c1)C(N1CCN(C)CC1)Cc1ccccc1S2 (stereo not drawn)	18.9	52.0*	1.6	-1.5	-4.6	i
Cc1ccc(NC(=O)c2c3c(nc4ccccc24)CCC3)cc1	-6.3	-33.5	1.3	-4.7	-1.7	/
Cc1ccc(C(=O)N/C(=C\c2ccc(-c3ccc(Cl)cc3)o2)C(=O)NCCCN(C)C)cc1	/	52.4*	-3.1	9.7	-4.5	i
COc1ccc2[nH]c3c(C)c4ccncc4c(C)c3c2c1	36.5	99.6*	-1.0	/	/	i
COc1ccc2nc(NCCNC(=S)NCCCN3CCOCC3)c(C#N)cc2c1	/	69.7*	5.2	/	1.5	i
CN1CCN(C2Cc3ccccc3Sc3ccc(Cl)cc32)CC1 (stereo not drawn)	12.5	53.9*	-1.5	1.0	-5.2	i
CCCC#Cc1cnc2c(c1)C(=O)N([C@@H](C)CO)C[C@H](C)[C@H](CN(C)C(=O)C1CCOCC1)O2	-4.5	10.0	/	/	/	/
C[C@H]1CN([C@@H](C)CO)C(=O)c2cccc(NC(=O)Nc3ccc(F)cc3)c2O[C@@H]1CN(C)Cc1ccc(Cl)c(Cl)c1	-2.4	10.5	/	/	/	/
Cc1ccc(S(=O)(=O)Nc2ccc3c(c2)C(=O)N([C@H](C)CO)C[C@H](C)[C@H](CN(C)C(=O)Nc2cccc4ccccc24)O3)cc1	2.9	-4.0	/	/	/	/
COc1ccc(C(CCN2CCOCC2)c2c(OC)cc(OC)c3c(-c4ccccc4)cc(=O)oc23)cc1 (stereo not drawn)	2.9	50.6*	-8.4	/	-6.2	i
NCCCC[C@H](NC(=O)C1CCNCC1)c1nnc([C@@H](N)Cc2ccc(O)cc2)o1	10.6	73.9*	3.3	13.2	-11.0	i
C[C@@H]1CN([C@H](C)CO)C(=O)c2cc(C3=CCCC3)cnc2O[C@H]1CN(C)Cc1ccccn1	-3.6	-15.4	/	/	/	/
CN(C)c1ccc(/C=N/n2c(C3CCCCC3)n[nH]c2=S)cc1	-14.1	97.4*	-4.6	10.3	-22.2	i
SMILES	RAD54 inh	RAD52 inh	Glyco luc inh	FN deposition inh	CaV13 FRET inh	DNA binder FP
Cc1cccn2c(=O)c3cc(C(=O)NC4CCCC4)c(=N)n(CC4CCCO4)c3nc12 (stereo not drawn)	34.3	14.9	?	4.7	5.8	/
COc1cc2[nH]c(=O)c(C(=O)NCCCN3CCOCC3)c(O)c2cc1OC	/	66.8*	-3.3	/	-6.7	i
COc1ccc(CC(=O)Nc2cccc(-c3nnc(-c4ccc(C)cc4)o3)c2)cc1OC	2.3	-2.8	-10.2	/	-9.1	/
CN(C)c1nc(N)c(C(=O)N=C(N)N)nc1Cl	40.8	88.2*	1.1	7.5	-5.7	i
OCCNc1c2ccccc2nc2ccccc12	/	78.8*	66.1*	13.6	50.9*	60.3µM*
COCCNc1nc(NCCOC)c2sc(-c3ccccc3)cc2n1	-2.2	0.1	-0.2	/	-6.4	/
C[C@H]1CN([C@@H](C)CO)C(=O)c2cccc(NC(=O)c3ccncc3)c2O[C@H]1CN(C)C(=O)NC1CCCCC1	-4.7	6.6	/	/	/	/
NC(=NCc1ccccc1)NC(=O)c1nc(Cl)c(N)nc1N	?	50.1*	-5.9	7.9	-5.5	i
CCOc1ccc(CCN2C(=S)N([C@@H](Cc3ccc(O)cc3)CN3CCC[C@@H]3CN3C(=S)NC[C@@H]3Cc3ccccc3)C[C@@H]2CC(C)C)cc1	-1.1	51.4*	-9.4	-8.9	-7.1	i
Cc1cc(/C=C2\Sc3ccccc3N2C)cc(C)[n+]1CC1CCCO1 (stereo not drawn)	/	50.8*	37.5*	-6.6	-4.0	i
COC(=O)C[C@@H]1CC[C@@H]2[C@H](COc3ccc(NC(=O)Cc4cccs4)cc3C(=O)N2C)O1	1.1	4.0	/	-4.9	/	/
